Data as given in ChEMBL document CHEMBL4400549, “DPD-Inspired Discovery of Novel LsrK Kinase Inhibitors: An Opportunity To Fight Antimicrobial Resistance” (J Med Chem, 2019).

Tests used:
[1] = target: T1, Autoinducer-2 kinase (Salmonella typhimurium (strain LT2 / SGSC1412 / ATCC 700720)) (UniProt Q8ZKQ6); test: Inhibition of Salmonella typhimurium LsrK expressed in Escherichia coli MET1158 at 200 uM using (S)-DPD as substrate after 15 mins by Kinase Glo luminescence assay relative to control; details: Salmonella enterica subsp. enterica serovar Typhimurium
T1 sequence (whole entry): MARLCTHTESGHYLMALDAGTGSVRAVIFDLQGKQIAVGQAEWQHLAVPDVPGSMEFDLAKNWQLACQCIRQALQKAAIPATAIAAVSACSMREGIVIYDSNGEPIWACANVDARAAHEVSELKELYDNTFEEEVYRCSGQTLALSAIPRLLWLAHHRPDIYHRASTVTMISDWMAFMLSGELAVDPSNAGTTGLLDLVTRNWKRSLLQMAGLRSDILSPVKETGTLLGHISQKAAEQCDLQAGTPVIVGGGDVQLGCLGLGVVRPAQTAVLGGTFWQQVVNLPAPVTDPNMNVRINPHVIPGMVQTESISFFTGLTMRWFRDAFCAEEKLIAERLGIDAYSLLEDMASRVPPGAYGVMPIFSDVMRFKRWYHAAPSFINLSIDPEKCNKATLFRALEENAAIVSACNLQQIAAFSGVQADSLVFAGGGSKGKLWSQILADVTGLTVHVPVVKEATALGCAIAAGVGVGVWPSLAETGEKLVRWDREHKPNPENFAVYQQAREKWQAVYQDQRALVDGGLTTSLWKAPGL
Outline: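 Compound at 200 µM in triplicate with 300 nM LsrK, 300 µM (S)-DPD and 100 µM ATP in 25 mM triethanolamine pH 7.4, 200 µM MgCl2, 0.1 mg/mL BSA; 15 min incubation, then Kinase Glo reagent; luminescence read after 30 min; percent inhibition.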

[2] = target: T2, Autoinducer-2 kinase (Salmonella typhimurium (strain LT2 / SGSC1412 / ATCC 700720), UniProt Q8ZKQ6); test: Inhibition of Salmonella typhimurium LsrK expressed in Escherichia coli MET1158 using (S)-DPD as substrate after 15 mins by Kinase Glo luminescence assay; design: species or system Salmonella enterica subsp. enterica serovar Typhimurium
T2 sequence (Q8ZKQ6 whole entry): T1 sequence (whole entry)
Outline: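 Dose-response at 6 concentrations (25–500 µM); 300 nM LsrK, 300 µM (S)-DPD, 100 µM ATP in 25 mM triethanolamine pH 7.4, 200 µM MgCl2, 0.1 mg/mL BSA plus Triton X-100; 15 min, Kinase Glo readout after 30 min; IC50 by four-parameter logistic fit; mean ±SD of two independent experiments (n = 4).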

[3] = target: Glycerol kinase (Escherichia coli (strain K12)) (UniProt P0A6F3); test: Inhibition of Escherichia coli K12 glycerokinase at 25 to 500 uM using glycerol as substrate after 15 mins by Kinase Glo luminescence assay; details: Escherichia coli K-12
Chain of Glycerol kinase (Escherichia coli (strain K12)) (P0A6F3 whole entry): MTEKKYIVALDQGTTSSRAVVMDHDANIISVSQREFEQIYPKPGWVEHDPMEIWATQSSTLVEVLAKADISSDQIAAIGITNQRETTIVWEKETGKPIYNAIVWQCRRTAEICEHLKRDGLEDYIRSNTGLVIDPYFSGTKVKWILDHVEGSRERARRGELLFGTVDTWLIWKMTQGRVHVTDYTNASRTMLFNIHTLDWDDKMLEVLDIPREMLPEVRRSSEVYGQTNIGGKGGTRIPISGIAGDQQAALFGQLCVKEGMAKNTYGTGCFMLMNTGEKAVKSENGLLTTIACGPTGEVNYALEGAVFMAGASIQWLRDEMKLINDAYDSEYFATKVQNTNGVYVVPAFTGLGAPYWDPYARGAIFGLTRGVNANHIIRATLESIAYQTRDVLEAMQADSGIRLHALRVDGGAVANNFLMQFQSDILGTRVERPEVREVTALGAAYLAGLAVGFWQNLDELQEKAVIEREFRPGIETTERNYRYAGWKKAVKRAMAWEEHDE
Outline: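 E. coli glycerokinase 0.3 U/mL with 300 µM glycerol, then 100 µM ATP; run as the LsrK protocol (triethanolamine pH 7.4 buffer, 15 min incubation, Kinase Glo luminescence read after 30 min).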

| inhibition [1] | IC50 [2] | inhibition [3] | SMILES |
| --- | --- | --- | --- |
| 0.4% | – | – | Cc1ccc2cnc(C(O)CO)cc2c1 (stereo not given) |
| 24.5% | – | – | OCC(O)c1cc(-c2ccccc2)nc(C2CC2)n1 (stereo not given) |
| 21.2% | – | – | c1ccc(-c2nc(C3CC3)cc(C3COC4(CCCCC4)O3)n2)nc1 (stereo not given) |
| 7.14% | – | – | CC(C)c1cc(C2COC3(CCCCC3)O2)[nH]n1 (stereo not given) |
| 0% | – | – | CCn1nc(-c2ccccc2)cc1C1COC2(CCCCC2)O1 (stereo not given) |
| 0% | – | – | Cn1nc(-c2ccccc2)cc1C(O)CO (stereo not given) |
| 0% | – | – | c1ccc(-c2cc(C3COC4(CCCCC4)O3)n(C3CCCC3)n2)cc1 (stereo not given) |
| 0.65% | – | – | OCC(O)c1cc2c(F)cccc2cn1 (stereo not given) |
| 9.41% | – | – | Cc1nc(-c2ccccc2)cc(C2COC3(CCCCC3)O2)n1 (stereo not given) |
| 1.47% | – | – | c1c(C2CC2)n[nH]c1C1COC2(CCCCC2)O1 (stereo not given) |
| 28.6% | – | – | Oc1ccc2cc(C3COC4(CCCCC4)O3)ncc2c1 (stereo not given) |
| 0.22% | – | – | Cc1nc(-c2ccccc2)cc(C(O)CO)n1 (stereo not given) |
| 0.48% | – | – | OCC(O)c1cc2ccccc2cn1 (stereo not given) |
| 2.07% | – | – | CC(=O)N1CCC2(CC1)OCC(c1cc(-c3ccccc3)nn1C)O2 (stereo not given) |
| 0% | – | – | CC(C)n1nc(-c2ccccc2)cc1C1COC2(CCCCC2)O1 (stereo not given) |
| 0% | – | – | Cn1nc(C23CC4CC(CC(C4)C2)C3)cc1C(O)CO (stereo not given) |
| 6.32% | – | – | Cc1nc2cc(C3COC4(CCCCC4)O3)ncc2s1 (stereo not given) |
| 0% | – | – | Cn1nc(C23CC4CC(CC(C4)C2)C3)cc1C1COC2(CCCCC2)O1 (stereo not given) |
| 15.2% | – | – | c1ccc(-c2cc(C3COC4(CCCCC4)O3)nc(C3CC3)n2)cc1 (stereo not given) |
| 4.92% | – | – | Cn1nc(-c2cccnc2)cc1C1COC2(CCCCC2)O1 (stereo not given) |
| 0% | – | – | OCC(O)c1cc(C2CCCC2)n[nH]1 (stereo not given) |
| 0% | – | – | N#CCCn1nc(-c2ccccc2)cc1C1COC2(CCCCC2)O1 (stereo not given) |
| 0% | – | – | Cn1nc(C2CC2)cc1C1COC2(CCCCC2)O1 (stereo not given) |
| 1.07% | – | – | Cc1cccc(-c2cc(C3COC4(CCCCC4)O3)n(C)n2)c1 (stereo not given) |
| 2.01% | – | – | Cc1cc(-c2ccccc2)nn1C |
| 53.6% | 475 µM | – | c1ccc(-c2cc(C3COC4(CCCCC4)O3)[nH]n2)cc1 (stereo not given) |
| 0% | – | – | Cn1nc(C2CC2)cc1C(O)CO (stereo not given) |

| inhibition [1] | IC50 [2] | inhibition [3] | SMILES |
| --- | --- | --- | --- |
| 0% | – | – | CC(C)c1cc(C(O)CO)n(C)n1 (stereo not given) |
| 0% | – | – | Cn1nc(C2CCCC2)cc1C1COC2(CCCCC2)O1 (stereo not given) |
| 0% | – | – | Cn1nc(-c2ccco2)cc1C(O)CO (stereo not given) |
| 2.94% | – | – | OCC(O)c1cc(C2CC2)nc(-c2ccccn2)n1 (stereo not given) |
| 0.76% | – | – | c1ccc(-c2nc(C3CC3)cc(C3COC4(CCCCC4)O3)n2)cc1 (stereo not given) |
| 51.6% | 284 µM | Dose-dependent effect | Cn1nc(-c2ccco2)cc1C1COC2(CCCCC2)O1 (stereo not given) |
| 0% | – | – | Cn1nc(-c2cccs2)cc1C(O)CO (stereo not given) |
| 0.2% | – | – | Fc1cccc(-c2nc(-c3cccs3)cc(C3COC4(CCCCC4)O3)n2)c1 (stereo not given) |
| 0% | – | – | c1c(C2CCCC2)n[nH]c1C1COC2(CCCCC2)O1 (stereo not given) |
| 5.56% | – | – | Cn1nc(-c2ccccc2)cc1C1COC2(CCCC2)O1 (stereo not given) |
| 78% | 119 µM | – | Cn1nc(-c2ccccc2)cc1C1COC2(CCCCC2)O1 (stereo not given) |
| 0.96% | – | – | CCCc1nc(-c2cccs2)cc(C2COC3(CCCCC3)O2)n1 (stereo not given) |
| 0.17% | – | – | OCC(O)c1cc2ccsc2cn1 (stereo not given) |
| 0% | – | – | c1c(C23CC4CC(CC(C4)C2)C3)n[nH]c1C1COC2(CCCCC2)O1 (stereo not given) |
| 4.38% | – | – | Cn1nc(-c2cc3ccccc3[nH]2)cc1C1COC2(CCCCC2)O1 (stereo not given) |
| 11.1% | – | – | c1cc2cc(C3COC4(CCCCC4)O3)ncc2s1 (stereo not given) |
| 0% | – | – | OCC(O)c1cc(-c2ccco2)n[nH]1 (stereo not given) |
| 47.8% | – | – | CCCc1nc(-c2cccs2)cc(C(O)CO)n1 (stereo not given) |
| 19.8% | – | – | OCC(O)c1cc(-c2cccs2)nc(-c2cccc(F)c2)n1 (stereo not given) |
| 9.83% | – | – | Cn1nc(-c2ccon2)cc1C1COC2(CCCCC2)O1 (stereo not given) |
| 0% | – | – | c1ccc(-c2cc(C3COC4(CCCCC4)O3)n(-c3ccccc3)n2)cc1 (stereo not given) |
| 5.75% | – | – | c1cc2cc(C3COC4(CCCCC4)O3)ncc2o1 (stereo not given) |
| 0% | – | – | OCC(O)c1cc(-c2ccccc2)n[nH]1 (stereo not given) |
| 31.1% | – | – | Cn1nc(-c2ccccc2)cc1C1COC2(CCOCC2)O1 (stereo not given) |
| 2.07% | – | – | OCC(O)c1cc2ccoc2cn1 (stereo not given) |
| 0% | – | – | CC(C)c1cc(C2COC3(CCCCC3)O2)n(C)n1 (stereo not given) |
| 1.76% | – | – | Fc1cccc2cnc(C3COC4(CCCCC4)O3)cc12 (stereo not given) |

| inhibition [1] | IC50 [2] | inhibition [3] | SMILES |
| --- | --- | --- | --- |
| 6.26% | – | – | Cc1nc(C2CC2)cc(C2COC3(CCCCC3)O2)c1C(=O)O (stereo not given) |
| 21.6% | – | – | OCC(O)c1cc(C2CC2)nc(-c2ccccc2)n1 (stereo not given) |
| 0% | – | – | c1ccc(-c2cc(C3COC4(CCCCC4)O3)n(C3CC3)n2)cc1 (stereo not given) |
| 1.67% | – | – | OCC(O)c1cc2ccc(O)cc2cn1 (stereo not given) |
| 0% | – | – | Cn1nc(-c2cccs2)cc1C1COC2(CCCCC2)O1 (stereo not given) |
| 0.1% | – | – | Cc1nc2cnc(C(O)CO)cc2s1 (stereo not given) |
| 4.42% | – | – | Cn1nc(-c2cc(F)cc(Cl)c2)cc1C1COC2(CCCCC2)O1 (stereo not given) |
| 0% | – | – | OCC(O)c1cc(-c2cccs2)n[nH]1 (stereo not given) |
| 0% | – | – | Cn1nc(C2CCCC2)cc1C(O)CO (stereo not given) |
| 0% | – | – | Cn1nc(-c2ccccc2)cc1C1COC2(CCCCCC2)O1 (stereo not given) |
| 0.81% | – | – | Cc1nc(-c2ccccc2)cc(C(O)CO)c1C(=O)O (stereo not given) |
| 1.66% | – | – | Cc1ccc2cnc(C3COC4(CCCCC4)O3)cc2c1 (stereo not given) |
| 14.9% | – | – | c1ccc2cc(C3COC4(CCCCC4)O3)ncc2c1 (stereo not given) |
| 0% | – | – | Cc1nc(-c2ccccc2)cc(C2COC3(CCCCC3)O2)c1C(=O)O (stereo not given) |
| 0% | – | – | OCC(O)c1cc(C23CC4CC(CC(C4)C2)C3)n[nH]1 (stereo not given) |
| 43.5% | 384 µM | Dose-dependent effect | c1coc(-c2cc(C3COC4(CCCCC4)O3)[nH]n2)c1 (stereo not given) |
| 0.19% | – | – | CN(C)c1ccc(-c2cc(C3COC4(CCCCC4)O3)n(C)n2)cc1 (stereo not given) |
| 1.33% | – | – | Cc1nc(C2CC2)cc(C(O)CO)c1C(=O)O (stereo not given) |
| 1.51% | – | – | Cn1nc(C2CCCCC2)cc1C1COC2(CCCCC2)O1 (stereo not given) |
| 0% | – | – | OCC(O)c1cc(C2CC2)n[nH]1 (stereo not given) |
| 0.1% | – | – | CCOC(=O)c1c(C2COC3(CCCCC3)O2)cc(-c2ccccc2)nc1C (stereo not given) |
| 0.36% | – | – | CCOC(=O)c1c(C2COC3(CCCCC3)O2)cc(C2CC2)nc1C (stereo not given) |
| 0% | – | – | Cn1nc(-c2cccc(C#N)c2)cc1C1COC2(CCCCC2)O1 (stereo not given) |
| 0% | – | – | CC(C)c1cc(C(O)CO)[nH]n1 (stereo not given) |
| 26.5% | – | – | c1csc(-c2cc(C3COC4(CCCCC4)O3)[nH]n2)c1 (stereo not given) |
